Results: ChEMBL document CHEMBL1135620, “Cyclosporins: structure-activity relationships for the inhibition of the human FPR1 formylpeptide receptor” (J Med Chem, 2002)

Biological target: T1, fMet-Leu-Phe receptor (Homo sapiens, UniProt P21462)
T1 sequence (P21462 whole entry): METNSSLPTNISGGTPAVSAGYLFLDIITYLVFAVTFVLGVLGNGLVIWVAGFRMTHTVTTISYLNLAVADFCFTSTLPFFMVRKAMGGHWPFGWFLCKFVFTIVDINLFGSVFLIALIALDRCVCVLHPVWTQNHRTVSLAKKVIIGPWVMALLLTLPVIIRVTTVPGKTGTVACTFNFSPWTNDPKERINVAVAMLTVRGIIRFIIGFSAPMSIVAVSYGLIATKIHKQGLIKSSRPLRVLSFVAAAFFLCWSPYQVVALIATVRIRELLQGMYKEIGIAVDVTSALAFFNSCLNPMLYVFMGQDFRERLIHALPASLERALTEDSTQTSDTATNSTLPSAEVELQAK
Assay: Inhibitory activity against human formylpeptide receptor (FPR) of human leukemia HL-60 cells
Format: cell-based
How it was run: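 HL-60 cells differentiated 48 h with 0.2 mM dibutyryl cAMP, washed, then treated with 5 μM cytochalasin B (5–10 min, 37 °C). Stimulated 10 min with 30 nM f-MLF. N-acetyl-β-D-glucosaminidase release read at 410 nm on p-nitrophenyl substrate after spontaneous-release subtraction. Duplicate wells; IC20/IC50 as mean ± SD of independent experiments.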

Row | IC50 | IC50 (hl-60) | Structure (SMILES)
1 | > 10 µM | – | C/C=C/C[C@@H](C)[C@@H](O)[C@H]1C(=O)N[C@@H](CCC)C(=O)N(C)CC(=O)N(C)[C@@H](CC(C)C)C(=O)N[C@@H](C(C)C)C(=O)N[C@@H](CC(C)C)C(=O)N[C@@H](C)C(=O)N[C@H](C)C(=O)N(C)[C@@H](CC(C)C)C(=O)N(C)[C@@H](CC(C)C)C(=O)N(C)[C@@H](C(C)C)C(=O)N1C
2 | > 10 µM | – | CC(C)C[C@H]1C(=O)N[C@@H](C(C)C)C(=O)N(C)[C@@H](CC(C)C)C(=O)N[C@@H](C)C(=O)N[C@H](C)C(=O)N(C)[C@@H](CC(C)C)C(=O)N(C)[C@@H](CC(C)C)C(=O)N(C)[C@@H](C(C)C)C(=O)N(C)[C@@H](CC(C)C)C(=O)N[C@@H](C(C)C)C(=O)N(C)CC(=O)N1C
3 | 6.3 µM | – | CC/C=C/C[C@@H](C)[C@@H](O)[C@H]1C(=O)N[C@@H](CC)C(=O)N(C)CC(=O)N(C)[C@@H](CC(C)C)C(=O)N[C@@H](C(C)C)C(=O)N(C)[C@@H](CC(C)C)C(=O)N[C@@H](C)C(=O)N[C@H](CCCCN)C(=O)N(C)[C@@H](CC(C)C)C(=O)N(C)[C@@H](CC(C)C)C(=O)N(C)[C@@H](C(C)C)C(=O)N1C
4 | – | > 5 µM | C/C=C/C[C@@H](C)[C@@H](O)[C@H]1C(=O)N[C@@H](CC)C(=O)N(C)CC(=O)N[C@@H]([C@@H](C)CC)C(=O)N[C@@H](C(C)C)C(=O)N(C)[C@@H](CC(C)C)C(=O)N[C@@H](C)C(=O)N[C@H](C)C(=O)N(C)[C@@H](CC(C)C)C(=O)N(C)[C@@H](CC(C)C)C(=O)N(C)[C@@H](C(C)C)C(=O)N1C
5 | 7 µM | – | CC/C=C/C[C@@H](C)[C@@H](O)[C@H]1C(=O)N[C@@H](CC)C(=O)N(C)CC(=O)N(C)[C@@H]([C@@H](C)CC)C(=O)N[C@@H](C(C)C)C(=O)N(C)[C@@H](CC(C)C)C(=O)N[C@@H](C)C(=O)N[C@H](C)C(=O)N(C)[C@@H](CC(C)C)C(=O)N(C)[C@@H](CC(C)C)C(=O)N(C)[C@@H](C(C)C)C(=O)N1C
6 | > 3 µM | – | C/C=C/C[C@@H](C)[C@@H](O)[C@H]1C(=O)N[C@@H]([C@@H](C)O)C(=O)N(C)CC(=O)N(C)[C@@H](CC(C)C)C(=O)N[C@@H](C(C)C)C(=O)N(C)[C@@H](CC(C)C)C(=O)N[C@@H](C)C(=O)N[C@H](C)C(=O)N(C)[C@@H](CC(C)C)C(=O)N[C@@H](CC(C)C)C(=O)N(C)[C@@H](C(C)C)C(=O)N1C
7 | > 10 µM | – | CCCCCC[C@H]1C(=O)N[C@@H](CC)C(=O)N(C)CC(=O)N(C)[C@@H](CC(C)C)C(=O)N[C@@H](C(C)C)C(=O)N(C)[C@@H](CC(C)C)C(=O)N[C@@H](C)C(=O)N[C@H](C)C(=O)N(C)[C@@H](CC(C)C)C(=O)N(C)[C@@H](CC(C)C)C(=O)N(C)[C@@H](C(C)C)C(=O)N1C
8 | > 10 µM | – | CC/C=C/C[C@@H](C)[C@@H](O)[C@H]1C(=O)N[C@@H]([C@@H](C)O)C(=O)N(C)CC(=O)N(C)[C@@H](CC(C)C)C(=O)N[C@@H](C(C)C)C(=O)N(C)[C@@H](CC(C)C)C(=O)N[C@@H](C)C(=O)N[C@H](C)C(=O)N(C)[C@@H](CC(C)C)C(=O)N(C)[C@@H](CC(C)C)C(=O)N(C)[C@@H](C(C)C)C(=O)N1C
9 | > 10 µM | – | CC/C=C/C[C@@H](C)[C@@H](O)[C@H]1C(=O)N[C@@H](CC)C(=O)N(C)CC(=O)N(C)[C@@H](CC(C)(C)O)C(=O)N[C@@H](C(C)C)C(=O)N(C)[C@@H](CC(C)C)C(=O)N[C@@H](C)C(=O)N[C@H](C)C(=O)N(C)[C@@H](CC(C)C)C(=O)N(C)[C@@H](CC(C)C)C(=O)N(C)[C@@H](C(C)C)C(=O)N1C
10 | 3 µM | – | C/C=C/C[C@@H](C)[C@@H](O)[C@H]1C(=O)N[C@@H](CC)C(=O)N(C)CC(=O)N(C)[C@@H](CC(C)C)C(=O)N[C@@H](C(C)C)C(=O)N(C)[C@@H](CC(C)C)C(=O)N[C@@H](C)C(=O)N[C@H](C)C(=O)N[C@@H](CC(C)C)C(=O)N(C)[C@@H](CC(C)C)C(=O)N(C)[C@@H](C(C)C)C(=O)N1C
11 | – | > 10 µM | CC/C=C/C[C@@H](C)[C@@H](O)[C@H]1C(=O)N[C@@H](CC)C(=O)N(C)CC(=O)N(C)[C@@H](Cc2ccccc2)C(=O)N[C@@H](C(C)C)C(=O)N(C)[C@@H](CC(C)C)C(=O)N[C@@H](C)C(=O)N[C@H](C)C(=O)N(C)[C@@H](CC(C)C)C(=O)N(C)[C@@H](CC(C)C)C(=O)N(C)[C@@H](C(C)C)C(=O)N1C
12 | > 5 µM | – | CC/C=C/C[C@@H](C)[C@@H](O)[C@H]1C(=O)N[C@@H](CC)C(=O)N(C)CC(=O)N(C)[C@@H](C(C)C)C(=O)N[C@@H](C(C)C)C(=O)N(C)[C@@H](CC(C)C)C(=O)N[C@@H](C)C(=O)N[C@H](C)C(=O)N(C)[C@@H](CC(C)C)C(=O)N(C)[C@@H](CC(C)C)C(=O)N(C)[C@@H](C(C)C)C(=O)N1C
13 | – | > 10 µM | C/C=C/C[C@@H](C)[C@@H](O)[C@H]1C(=O)N[C@@H](CC)C(=O)N(C)CC(=O)N(C)[C@@H](CC(C)C)C(=O)N[C@@H](C(C)C)C(=O)N(C)[C@@H](CC(C)C)C(=O)N[C@@H](C)C(=O)N[C@H](C)C(=O)N(C)[C@@H](CC(C)C)C(=O)N(C)[C@@H](CC(C)C)C(=O)N(C)[C@@H]([C@@H](C)CC)C(=O)N1C
14 | > 10 µM | – | C/C=C/C[C@@H](C)[C@@H](O)[C@H]1C(=O)N[C@@H](CC)C(=O)N(C)CC(=O)N(C)[C@@H](CC(C)C)C(=O)N[C@@H](C(C)C)C(=O)N(C)[C@@H](CC(C)C)C(=O)N[C@@H](C)C(=O)N[C@H](C)C(=O)N(C)[C@@H](CC(C)C)C(=O)N(C)[C@@H](CC(C)C)C(=O)N[C@@H](C(C)C)C(=O)N1C
15 | > 10 µM | – | CC/C=C/C[C@@H](C)[C@@H](O)[C@H]1C(=O)N[C@@H](C(C)C)C(=O)N(C)CC(=O)N(C)[C@@H](CC(C)C)C(=O)N[C@@H](C(C)C)C(=O)N(C)[C@@H](CC(C)C)C(=O)N[C@@H](C)C(=O)N[C@H](C)C(=O)N(C)[C@@H](CC(C)C)C(=O)N(C)[C@@H](CC(C)C)C(=O)N(C)[C@@H](C(C)C)C(=O)N1C
16 | 2.52 µM | – | C/C=C/C[C@@H](C)[C@@H](O)[C@H]1C(=O)N[C@@H](CC)C(=O)N(C)CC(=O)N(C)[C@@H](CC(C)C)C(=O)N[C@@H](C(C)C)C(=O)N(C)[C@@H](CC(C)C)C(=O)N[C@@H](C)C(=O)N[C@H](C)C(=O)N(C)[C@@H](CC(C)C)C(=O)N(C)[C@@H](CC(C)C)C(=O)N(C)[C@@H](C)C(=O)N1C
17 | > 10 µM | – | C/C=C/C[C@@H](C)C[C@H]1C(=O)N[C@@H](CC)C(=O)N(C)CC(=O)N(C)[C@@H](CC(C)C)C(=O)N[C@@H](C(C)C)C(=O)N(C)[C@@H](CC(C)C)C(=O)N[C@@H](C)C(=O)N[C@H](C)C(=O)N(C)[C@@H](CC(C)C)C(=O)N(C)[C@@H](CC(C)C)C(=O)N(C)[C@@H](C(C)C)C(=O)N1C
18 | > 3 µM | – | C/C=C/C[C@@H](C)[C@@H](O)[C@H]1C(=O)N[C@@H](CCC)C(=O)N(C)CC(=O)N(C)[C@@H](CC(C)C)C(=O)N[C@@H](C(C)C)C(=O)N(C)[C@@H](CC(C)C)C(=O)N[C@@H](C)C(=O)N[C@H](C)C(=O)N(C)[C@@H](CC(C)C)C(=O)N[C@@H](CC(C)C)C(=O)N(C)[C@@H](C(C)C)C(=O)N1C

Row | Structure (SMILES) | IC50 | IC50 (hl-60)
19 | C/C=C/C[C@@H](C)[C@@H](O)[C@H]1C(=O)N[C@@H]([C@@H](C)O)C(=O)NCC(=O)N(C)[C@@H](CC(C)C)C(=O)N[C@@H](CC(C)C)C(=O)N(C)[C@@H](CC(C)C)C(=O)N[C@@H](C)C(=O)N[C@](O)(C(C)C)C(=O)N(C)[C@@H](CC(C)C)C(=O)N[C@@H](CC(C)C)C(=O)N(C)[C@@H](C(C)C)C(=O)N1C | 0.3 µM | –
20 | C/C=C/C[C@@H](C)[C@@H](O)[C@H]1C(=O)N[C@@H]([C@@H](C)O)C(=O)N(C)CC(=O)N(C)[C@@H](CC(C)C)C(=O)N[C@@H]([C@@H](C)CC)C(=O)N(C)[C@@H](CC(C)C)C(=O)N[C@@H](C)C(=O)N[C@](O)(C(C)C)C(=O)N(C)[C@@H](CC(C)C)C(=O)N[C@@H](CC(C)C)C(=O)N(C)[C@@H](C(C)C)C(=O)N1C | 0.75 µM | –
